Each compound was assayed against Regulator of G-protein signaling 16 (Homo sapiens) (UniProt O15492) (assay: small molecules altering RGS16 interaction with Galphao – biochemical, multiplexed bead flow cytometry, SAR compounds, SAR follow-up (AID 2298)). Conditions: bead-based flow cytometry, AF488-Galphao binding to RGS16.
Sequence of Regulator of G-protein signaling 16 (Homo sapiens) (O15492 whole entry, looked up): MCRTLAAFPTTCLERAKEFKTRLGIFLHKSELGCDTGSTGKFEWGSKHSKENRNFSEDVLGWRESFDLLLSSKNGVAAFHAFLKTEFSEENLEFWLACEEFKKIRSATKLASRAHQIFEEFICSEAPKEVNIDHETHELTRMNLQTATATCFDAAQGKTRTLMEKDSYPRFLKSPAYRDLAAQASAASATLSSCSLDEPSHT
Outline: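 Times – Bead–Galphao binding incubation 30–90 min, room temperature · Test system – biotinylated RGS16 on colour-coded streptavidin beads, multiplexed with other RGS beads · Doses – Nine-point threefold dilution series of compound · Detection – flow cytometry, median FL1 fluorescence per bead set · Read-out basis – variable-slope logistic EC50, converted to Ki using Kd 30 nM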
`NS(=O)(=O)c1ccc(N/N=C/c2ccc(O)c(O)c2O)c([N+](=O)[O-])c1` gave an EC50 of 0.029 µM.

Same assay, conditions: bead-based flow cytometry, AF488-Galphao binding to RGS16; measured here: Ki derived from EC50, inhibitors
Compound `O=C(Cc1csc(N2CCOCC2)n1)N/N=C/c1ccc(O)c(O)c1O` has a Ki of 0.67 µM.
With `CCOC(=O)c1sc(NC(=O)CSc2nnc(Cc3ccccc3)o2)c(C#N)c1C` the Ki was 0.58 µM.
Compound `CCN=c1scc(C)n1/N=C/c1ccc(O)c(O)c1O` has a Ki of 0.85 µM.
Work on `O=c1c2ccccc2sn1-c1ccc(S(=O)(=O)N2CCCC2)cc1` yielded a Ki of 0.02 µM.
`O=C(NCCCN1CCOCC1)c1sc2cc([N+](=O)[O-])ccc2c1Cl` was tested, and the Ki was 0.27 µM.
With `CC(NC(=O)c1sc2cc([N+](=O)[O-])ccc2c1Cl)C(C)(C)C` (centres undefined) the Ki was 0.17 µM.
`CN=c1scc(C)n1/N=C/c1ccc(O)c(O)c1O` showed a Ki of 0.41 µM.
`Cc1[nH]n(-c2ccccc2)c(=S)c1C=NCCCN=Cc1c(C)[nH]n(-c2ccccc2)c1=S` was tested, and the Ki was 0.33 µM.
`CC(=O)OCCCNc1cc(Sc2nc3ccccc3s2)c2nonc2c1[N+](=O)[O-]` was tested, and the Ki was 0.22 µM.
For `COC(=O)CCC(=O)Nc1sc(C)c(C)c1C(N)=O`, the Ki was 1.14 µM.
`Cc1cccc(N2CCN(C(=O)Cn3sc4nc(C)cc(C)c4c3=O)CC2C)c1` (centres undefined) showed a Ki of 0.09 µM.
With `CCN(CC)S(=O)(=O)c1cccc(C(=O)N/N=C/c2ccc(O)c(O)c2O)c1` the Ki was 0.48 µM.
`COc1ccc(C2=CC(=O)C=CC2=O)cc1` showed a Ki of 0.12 µM.
Compound `Cc1[nH]n(-c2ccccc2)c(=S)c1C=Nc1cccc([N+](=O)[O-])c1` has a Ki of 0.04 µM.
Work on `O=C(COc1ccccc1C(=O)N/N=C/c1ccc(O)c(O)c1)N/N=C/c1ccc(O)c(O)c1` yielded a Ki of 0.09 µM.
`Cc1cc(Cl)ccc1N=c1ssnc1Cl` gave a Ki of 0.04 µM.
In the case of `NS(=O)(=O)c1ccc(N/N=C/c2ccc(O)c(O)c2O)c([N+](=O)[O-])c1`, the Ki is reported as 0.02 µM.
`O=C1C(Cl)=C(N2CCCCC2)C(=O)C(Cl)=C1c1cnc(N2CCCCC2)s1` gave a Ki of 0.1 µM.
Work on `CN1CCN(C2=C(Cl)C(=O)C(c3cnc(N4CCCCC4)s3)=C(Cl)C2=O)CC1` yielded a Ki of 0.02 µM.
`CC1(C)OC(=O)C(=Cc2ccc(-c3ccc(S(N)(=O)=O)cc3)o2)C(=O)O1` gave a Ki of 2.84 µM.
With `CCC(=O)NC(c1ccc(C)cc1)c1cc([N+](=O)[O-])c2cccnc2c1O` (centres undefined) the Ki was 4.24 µM.
`Cc1cccc(N2CCN(C(=O)COc3nsc4nc(C)cc(C)c34)CC2C)c1` (centres undefined) showed a Ki of 1.16 µM.
`CCN(CC)S(=O)(=O)c1cccc(-c2n[nH]c(=S)n2/N=C/c2ccc(C(=O)OC)cc2)c1` gave a Ki of 0.76 µM.

— PubChem BioAssay AID2298 (NMMLSC, 2010)
